# Measurements as given in ChEMBL document CHEMBL4304781, “Development of Highly Selective Pyrimidine-Based Aldosterone Synthase (CYP11B2) Inhibitors” (ACS Med Chem Lett, 2019).
# Columns and labels:
# [1] = Half life in cynomolgus monkey at 1 mg/kg, po measured after 24 or 72 hrs; format: ADME, organism-based, Macaca fascicularis; details: in vivo
# Summary of the method: (§1)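 Male cynomolgus monkeys dosed orally at 1 mg/kg in 0.5% CMC, 0.1% Tween-80, 1% DMSO. Plasma drug concentrations followed out to 24 or 72 h. Cmax, Tmax, AUC0-24 and t1/2 derived from plasma levels.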
# [2] = target: T1, Cytochrome P450 11B2, mitochondrial (Homo sapiens, UniProt P19099); assay: Inhibition of human recombinant CYP11B2 using deoxycorticosterone as substrate incubated for 90 mins by cell-based HPLC analysis
# T1 sequence (P19099 whole entry): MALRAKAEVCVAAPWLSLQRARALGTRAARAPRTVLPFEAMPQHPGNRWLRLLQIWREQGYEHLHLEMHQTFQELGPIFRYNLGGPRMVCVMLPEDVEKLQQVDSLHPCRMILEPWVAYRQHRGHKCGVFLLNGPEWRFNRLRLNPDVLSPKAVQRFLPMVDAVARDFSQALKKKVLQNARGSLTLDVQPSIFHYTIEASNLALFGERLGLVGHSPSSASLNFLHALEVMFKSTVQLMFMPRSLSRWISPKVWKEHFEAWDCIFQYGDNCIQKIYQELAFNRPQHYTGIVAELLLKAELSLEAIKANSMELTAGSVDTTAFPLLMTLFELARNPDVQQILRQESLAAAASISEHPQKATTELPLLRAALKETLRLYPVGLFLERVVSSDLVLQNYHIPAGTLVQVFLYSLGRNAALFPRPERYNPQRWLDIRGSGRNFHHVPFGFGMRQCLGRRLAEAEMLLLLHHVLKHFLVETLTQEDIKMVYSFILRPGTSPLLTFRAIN
# Summary of the method: (§2)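 Recombinant human CYP11B2 or CYP11B1. Substrate and product steroids both monitored by HPLC-MS. Selectivity taken as CYP11B1 IC50 / CYP11B2 IC50.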
# [3] = AUC (0 to 24 hrs) in cynomolgus monkey at 1 mg/kg, po measured after 24 or 72 hrs; format: ADME, organism-based, Macaca fascicularis; set-up: time < 24 hr, dose 1 mg/kg, route oral; details: in vivo; summary of the method: as §1
# [4] = Tmax in cynomolgus monkey at 1 mg/kg, po measured after 24 or 72 hrs; format: ADME, organism-based, Macaca fascicularis; details: in vivo; summary of the method: as §1
# [5] = Cmax in cynomolgus monkey at 1 mg/kg, po measured after 24 or 72 hrs; format: ADME, organism-based, Macaca fascicularis; set-up: dose 1 mg/kg, route oral; details: in vivo; summary of the method: as §1
# [6] = Stability in cynomolgus monkey liver microsomes assessed as parent compound remaining at 1 uM measured after 65 mins by LC/MS-MS analysis; format: ADME, Macaca fascicularis, Microsome; details: read-out: Stability
# Summary of the method: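 Parent compound percentage remaining after 65 min incubation with cynomolgus monkey liver microsomes.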
# Homo sapiens [7] = organism: Homo sapiens; assay: Selectivity index, ratio of IC50 for human recombinant CYP11B1 to IC50 for human recombinant CYP11B2; summary of the method: as §2
# [8] = target: T2, Cytochrome P450 11B1, mitochondrial (Homo sapiens, UniProt P15538); assay: Inhibition of human recombinant CYP11B1 using deoxycortisol as substrate incubated for 60 mins by cell-based HPLC analysis; format: ADME; summary of the method: as §2
# T2 sequence (P15538 whole entry): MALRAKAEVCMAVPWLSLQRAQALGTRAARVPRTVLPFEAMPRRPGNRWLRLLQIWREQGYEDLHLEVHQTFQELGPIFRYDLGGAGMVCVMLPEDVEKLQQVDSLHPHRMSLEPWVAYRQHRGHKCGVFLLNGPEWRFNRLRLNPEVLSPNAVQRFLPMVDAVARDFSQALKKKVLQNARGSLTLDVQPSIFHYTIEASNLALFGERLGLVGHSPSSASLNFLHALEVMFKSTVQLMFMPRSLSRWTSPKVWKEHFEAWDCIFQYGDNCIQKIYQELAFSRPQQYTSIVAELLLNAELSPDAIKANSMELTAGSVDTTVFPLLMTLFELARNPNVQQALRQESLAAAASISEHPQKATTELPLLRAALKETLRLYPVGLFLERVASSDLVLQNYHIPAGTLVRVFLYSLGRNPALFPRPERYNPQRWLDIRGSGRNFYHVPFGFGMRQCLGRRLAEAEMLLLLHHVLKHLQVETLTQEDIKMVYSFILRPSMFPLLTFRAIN
# Homo sapiens [9] = organism: Homo sapiens; assay: Selectivity index, ratio of IC50 for CYP2C19 (unknown origin) to IC50 for human recombinant CYP11B2
# Cynomolgus monkey [10] = assay: In vivo inhibition of CYP11B2 in cynomolgus monkey assessed as reduction in ACTH-induced plasma aldosterone AUC at 1 mg/kg, po administered 10 mins prior to ACTH stimulation for 7 days relative to control; format: functional; details: Macaca fascicularis
# Summary of the method: (§3)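 Conscious male cynomolgus monkeys. Day 1: vehicle, then ACTH challenge to drive adrenal steroidogenesis. Repeated after 7-day recovery with oral compound at 0.2, 1 and 3 mg/kg given 10 min before ACTH. Plasma aldosterone, cortisol, DOC and 11-deoxycortisol measured and AUCs calculated. Day 8 change expressed against each animal's own day 1 steroid AUC.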
# [11] = Fraction unbound in cynomolgus monkey plasma incubated for 6 hrs by HPLC-MS/MS analysis; format: ADME, cell-free, Macaca fascicularis
# Cynomolgus monkey [12] = assay: Effect on ACTH-induced 11-deoxycortisol level in cynomolgus monkey at 0.2 to 3 mg/kg, po administered 10 mins prior to ACTH stimulation for 7 days; format: ADME, organism-based, Macaca fascicularis; details: in vivo; summary of the method: as §3
# Aromatase = target: T3, Aromatase (Homo sapiens, UniProt P11511); assay: Inhibition of CYP19 (unknown origin)
# T3 sequence (P11511 whole entry): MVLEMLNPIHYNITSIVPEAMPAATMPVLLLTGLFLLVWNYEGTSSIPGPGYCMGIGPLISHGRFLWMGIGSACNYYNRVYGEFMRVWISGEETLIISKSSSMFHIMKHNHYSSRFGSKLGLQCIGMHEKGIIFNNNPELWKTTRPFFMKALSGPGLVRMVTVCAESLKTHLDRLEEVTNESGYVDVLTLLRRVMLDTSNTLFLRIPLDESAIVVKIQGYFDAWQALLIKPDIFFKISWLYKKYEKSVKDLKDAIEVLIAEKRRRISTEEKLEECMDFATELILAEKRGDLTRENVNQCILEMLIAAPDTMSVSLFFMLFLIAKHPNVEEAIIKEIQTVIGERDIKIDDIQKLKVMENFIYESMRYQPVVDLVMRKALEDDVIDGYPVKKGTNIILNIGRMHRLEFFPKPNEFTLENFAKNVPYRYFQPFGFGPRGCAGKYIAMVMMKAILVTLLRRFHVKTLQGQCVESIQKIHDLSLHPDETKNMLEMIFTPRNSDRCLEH
# Homo sapiens [13] = organism: Homo sapiens; assay: Selectivity index, ratio of IC50 for CYP3A4 (unknown origin) to IC50 for human recombinant CYP11B2
# Homo sapiens [14] = organism: Homo sapiens; assay: Selectivity index, ratio of IC50 for CYP2D6 (unknown origin) to IC50 for human recombinant CYP11B2
# [15] = Inhibition of cynomolgus monkey CYP11B1; format: ADME, Macaca fascicularis
# Cynomolgus monkey [16] = assay: Effect on ACTH-induced cortisol level in cynomolgus monkey at 0.2 to 3 mg/kg, po administered 10 mins prior to ACTH stimulation for 7 days; format: ADME, organism-based, Macaca fascicularis; details: in vivo; summary of the method: as §3
# Cynomolgus monkey [17] = assay: Effect on ACTH-induced DOC level in cynomolgus monkey at 0.2 to 3 mg/kg, po administered 10 mins prior to ACTH stimulation for 7 days; format: ADME, organism-based, Macaca fascicularis; details: in vivo; summary of the method: as §3
# Homo sapiens [18] = organism: Homo sapiens; assay: Selectivity index, ratio of IC50 for CYP2C9 (unknown origin) to IC50 for human recombinant CYP11B2
# Cynomolgus monkey [19] = assay: In vivo inhibition of CYP11B2 in cynomolgus monkey assessed as reduction in ACTH-induced plasma aldosterone AUC at 0.2 mg/kg, po administered 10 mins prior to ACTH stimulation for 7 days relative to control; format: functional; details: Macaca fascicularis; summary of the method: as §3
# [20] = Thermodynamic solubility in phosphate free buffer pH 7.4 incubated for 24 hrs by HPLC/LCMS-MS based shake flask method; format: physicochemical; details: read-out: Therm_solubility
# Cynomolgus monkey [21] = assay: In vivo inhibition of CYP11B2 in cynomolgus monkey assessed as reduction in ACTH-induced plasma aldosterone AUC administered orally 10 mins prior to ACTH stimulation for 7 days; format: functional, organism-based; details: Macaca fascicularis; summary of the method: as §3
# Cynomolgus monkey [22] = assay: In vivo inhibition of CYP11B2 in cynomolgus monkey assessed as reduction in ACTH-induced plasma aldosterone AUC at 3 mg/kg, po administered 10 mins prior to ACTH stimulation for 7 days relative to control; format: functional; details: Macaca fascicularis; summary of the method: as §3
# Homo sapiens [23] = organism: Homo sapiens; assay: Selectivity index, ratio of IC50 for CYP17 (unknown origin) to IC50 for human recombinant CYP11B2
# Macaca fascicularis = organism: Macaca fascicularis; assay: Selectivity index, ratio of IC50 for cynomolgus monkey CYP11B1 to IC50 for cynomolgus monkey CYP11B2
# Homo sapiens [24] = organism: Homo sapiens; assay: Selectivity index, ratio of IC50 for CYP19 (unknown origin) to IC50 for human recombinant CYP11B2
# [25] = Inhibition of cynomolgus monkey CYP11B2; set-up: species or system Macaca fascicularis
compound,measurement,setting,value
Fc1cc2nc(-c3cncnc3C(F)F)n(C3CC3)c2cc1F,half-life,[1],15.3 h
same,IC50,[2],18 nM
same,AUC(0-t) at 24 h,[3],8.8 µM·h
same,Tmax,[4],1 h
same,Cmax,[5],620 nM
same,"remaining at 65 min, 1 µM",[6],106%
same,Ratio IC50,Homo sapiens [7],240
same,IC50,[8],4320 nM
CNc1ncncc1-c1nc2cc(F)c(F)cc2n1C1CC1,IC50,[2],< 2 nM
same,Ratio IC50,Homo sapiens [7],> 195
same,IC50,[8],390 nM
N#Cc1ccc2nc(-c3cncnc3C(F)(F)F)n(C3CC3)c2c1,IC50,[2],16 nM
same,"remaining at 65 min, 1 µM",[6],62%
same,Ratio IC50,Homo sapiens [7],261
same,IC50,[8],4170 nM
Fc1ccc2nc(-c3cccnn3)n(C3CC3)c2c1,IC50,[2],412 nM
same,Ratio IC50,Homo sapiens [7],> 24
same,IC50,[8],> 10000 nM
CCc1ncncc1-c1nc2cc(F)c(F)cc2n1C1CC1,IC50,[2],8 nM
same,"remaining at 65 min, 1 µM",[6],78%
same,Ratio IC50,Homo sapiens [7],416
same,IC50,[8],3330 nM
N#Cc1ccc2nc(-c3cncnc3C(F)F)n(C3CC3)c2n1,half-life,[1],7.5 h
same,IC50,[2],29 nM
same,AUC(0-t) at 24 h,[3],32.2 µM·h
same,Tmax,[4],2 h
same,Cmax,[5],2880 nM
same,"remaining at 65 min, 1 µM",[6],101%
same,Ratio IC50,Homo sapiens [7],135
same,IC50,[8],3930 nM
Fc1cc2nc(-c3cncnc3C3CC3)n(C3CC3)c2cc1F,IC50,[2],172 nM
same,Ratio IC50,Homo sapiens [7],> 58
same,IC50,[8],> 10000 nM
N#Cc1ccc2nc(-c3cncnc3C(F)F)n(C3CC3)c2c1,half-life,[1],5.4 h
same,IC50,[2],9 nM
same,AUC(0-t) at 24 h,[3],8.3 µM·h
same,Tmax,[4],2 h
same,Cmax,[5],1000 nM
same,"remaining at 65 min, 1 µM",[6],84%
same,Ratio IC50,Homo sapiens [7],226
same,IC50,[8],2030 nM
Fc1cc2nc(-c3cncnc3C(F)(F)F)n(C3CC3)c2cc1F,half-life,[1],30 h
same,Ratio IC50,Homo sapiens [9],> 1000
same,inhibition in vivo at 1 mg/kg,Cynomolgus monkey [10],88%
same,fraction unbound at 6 h,[11],0.16
same,Activity,Cynomolgus monkey [12],Non-Toxic
same,IC50,Aromatase,6440 nM
same,Ratio IC50,Homo sapiens [13],> 1000
same,Ratio IC50,Homo sapiens [14],> 1000
same,IC50,[2],25 nM
same,IC50,[15],8850 nM
same,Activity,Cynomolgus monkey [16],Non-Toxic
same,Activity,Cynomolgus monkey [17],Non-Toxic
same,Ratio IC50,Homo sapiens [18],> 1000
same,AUC(0-t) at 24 h,[3],7.8 µM·h
same,inhibition in vivo at 0.2 mg/kg,Cynomolgus monkey [19],68%
same,solubility thermodynamic at 24 h,[20],9 µM
same,Tmax,[4],2 h
same,inhibition,Cynomolgus monkey [21],Dose-dependent effect
same,Cmax,[5],410 nM
same,"remaining at 65 min, 1 µM",[6],99%
same,inhibition in vivo at 3 mg/kg,Cynomolgus monkey [22],93%
same,Ratio IC50,Homo sapiens [23],> 1000
same,Ratio IC50,Homo sapiens [7],190
same,Ratio IC50,Macaca fascicularis,702
same,IC50,[8],4770 nM
same,Ratio IC50,Homo sapiens [24],250
same,IC50,[25],13 nM
CN(C)c1ncncc1-c1nc2cc(F)c(F)cc2n1C1CC1,IC50,[2],29 nM
same,"remaining at 65 min, 1 µM",[6],6%
same,Ratio IC50,Homo sapiens [7],159
same,IC50,[8],4630 nM
Fc1cc2nc(-c3cncnc3NCCC(F)(F)F)n(C3CC3)c2cc1F,IC50,[2],3 nM
same,"remaining at 65 min, 1 µM",[6],55%
same,Ratio IC50,Homo sapiens [7],126
same,IC50,[8],378 nM
Fc1ccc2nc(-c3cncs3)n(C3CC3)c2c1,IC50,[2],62 nM
same,Ratio IC50,Homo sapiens [7],73
same,IC50,[8],4520 nM
